Source: ChEMBL document CHEMBL1128595, “Synthesis and biological activity of 7-alkylidenecephems” (J Med Chem, 1995)

Columns and labels:
[1] = target: T1, Beta-lactamase (Enterobacter cloacae, UniProt P05364); assay: The concentration of compound to inhibit Beta-lactamase was measured on Enterobacter cloacae SC 12368; assay type: functional
[2] = target: T2, Beta-lactamase TEM (Escherichia coli, UniProt P62593); assay: (§1) The concentration of compound to inhibit Beta-lactamase was measured on Escherichia coli WC3310; assay type: functional
T2 sequence (P62593 whole entry): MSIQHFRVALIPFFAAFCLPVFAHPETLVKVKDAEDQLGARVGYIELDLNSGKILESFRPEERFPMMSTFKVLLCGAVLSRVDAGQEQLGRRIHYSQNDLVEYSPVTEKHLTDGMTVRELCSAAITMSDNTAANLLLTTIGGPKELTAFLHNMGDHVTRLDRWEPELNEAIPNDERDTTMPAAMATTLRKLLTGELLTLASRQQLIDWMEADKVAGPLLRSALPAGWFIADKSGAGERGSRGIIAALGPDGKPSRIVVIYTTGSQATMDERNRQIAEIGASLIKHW
Summary of the method: (§2)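 TEM-2 β-lactamase partially purified from E. coli W3310 (freeze-thaw lysis, DNase, Sephadex G-75 gel filtration). Enzyme preincubated with varied inhibitor in 50 mM phosphate buffer pH 7.2 at 25 °C for 10 min. Aliquot then diluted into nitrocefin (the more concentrated standard solution), and hydrolysis rate read at 482 nm.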

[3] = target: T1, Beta-lactamase; assay: The concentration of compound to inhibit Beta-lactamase was measured on Enterobacter cloacae P99; assay type: functional
[4] = target: T1, Beta-lactamase; assay: The concentration of compound to inhibit beta-lactamase was measured on Enterobacter cloacae P99; assay type: functional
[5] = target: T1, Beta-lactamase; assay: The concentration of compound to inhibit beta-lactamase was measured on Enterobacter cloacae SC 12368; assay type: functional
[6] = target: T2, Beta-lactamase TEM; assay: (§3) The concentration of compound to inhibit beta-lactamase was measured on Escherichia coli WC3310; assay type: functional; summary of the method: as §2
[7] = The pseudo second order rate constant of inhibition (k3'') was measured by using Kitz and Wilson method; assay type: ADME
Summary of the method: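 Kitz–Wilson analysis with E. cloacae P99 β-lactamase in 50 mM phosphate pH 7.2 at 25 °C. Enzyme incubated with five inhibitor concentrations (assay 2.8 × 10⁻⁸ to 1.4 × 10⁻⁷ M; enzyme 2.56 nM final). Aliquots taken at 30 s intervals over 5 min, diluted into nitrocefin (0.19 mM), absorbance at 482 nm read for 10 s. Reciprocal rate constants plotted against reciprocal inhibitor concentration.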

[8] = target: T2, Beta-lactamase TEM; assay: as §3; assay type: functional; remark: listed apart in the source
Summary of the method: (§4)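 TEM-2 β-lactamase partially purified from E. coli W3310 (freeze-thaw lysis, DNase, Sephadex G-75 gel filtration). Enzyme preincubated with varied inhibitor in 50 mM phosphate buffer pH 7.2 at 25 °C for 10 min.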

[9] = target: T2, Beta-lactamase TEM; assay: as §1; assay type: functional; summary of the method: as §4; remark: listed apart in the source

T1 sequence (P05364 whole entry): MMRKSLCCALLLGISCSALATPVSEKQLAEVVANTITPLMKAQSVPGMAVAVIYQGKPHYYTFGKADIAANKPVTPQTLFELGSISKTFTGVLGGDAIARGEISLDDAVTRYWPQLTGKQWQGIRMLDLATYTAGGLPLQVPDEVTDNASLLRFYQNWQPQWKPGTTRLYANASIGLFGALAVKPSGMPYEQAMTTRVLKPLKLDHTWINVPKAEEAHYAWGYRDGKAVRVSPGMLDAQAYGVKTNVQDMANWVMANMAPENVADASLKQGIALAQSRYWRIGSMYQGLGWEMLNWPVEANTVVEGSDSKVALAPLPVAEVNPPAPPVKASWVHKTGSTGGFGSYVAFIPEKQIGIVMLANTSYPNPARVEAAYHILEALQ

Row | SMILES | IC50 [1] [µM] | IC50 [2] [µM] | IC50 [3] [µM] | IC50 [4] [µM] | IC50 [5] [µM] | IC50 [8] [µM] | further results
1 | CC(=O)OCC1=C(C(=O)O)N2C(=O)/C(=C/C=O)[C@H]2SC1 | 16.5 | > 20 | 8.2 |  |  |  | 
2 | CC(=O)OCC1=C(C(=O)O)N2C(=O)/C(=C/c3ccccn3)[C@H]2SC1 | > 20 | > 2 | > 20 |  |  |  | 
3 | CC(=O)OCC1=C(C(=O)O)N2C(=O)/C(=C/CO)[C@H]2S(=O)(=O)C1 |  |  |  | > 20 | > 20 |  | IC50 [6]: > 20 µM
4 | CC(=O)OCC1=C(C(=O)[O-])N2C(=O)/C(=C/c3ccccn3)[C@H]2S(=O)(=O)C1.[Na+] |  |  |  | 0.025 | 0.025 | 0.8 | k3' [7]: 5.3e+06 L (M min)-1
5 | CC(=O)OCC1=C(C(=O)O)N2C(=O)C(=C(Cl)Cl)[C@H]2S(=O)(=O)C1 |  |  |  | > 20 | > 20 | 8.3 | 
6 | O=C([O-])[C@H]1/C(=C/CO)O[C@@H]2CC(=O)N21.[Na+] [CLAVULANIC ACID (SODIUM)] |  |  |  |  |  |  | k3' [7]: 799 L (M min)-1
7 | CC(=O)/C=C1/C(=O)N2C(C(=O)O)=C(COC(C)=O)CS[C@H]12 | > 20 | > 20 | > 20 |  |  |  | 
8 | CC(=O)OCC1=C(C(=O)O)N2C(=O)C(=C(Br)Br)[C@H]2S(=O)(=O)C1 |  |  |  | > 20 | > 20 | > 20 | 
9 | CC(=O)OCC1=C(C(=O)O)N2C(=O)/C(=C\Br)[C@H]2S(=O)(=O)C1 |  |  |  | > 20 | > 20 |  | IC50 [6]: > 20 µM
10 | CC(=O)OCC1=C(C(=O)O)N2C(=O)/C(=C\Br)[C@H]2SC1 | > 20 |  | > 20 |  |  |  | IC50 [9]: > 20 µM
11 | CC(=O)OCC1=C(C(=O)O)N2C(=O)/C(=C/C(=O)OC(C)(C)C)[C@H]2SC1 | > 20 | > 20 | 2.5 |  |  |  | 
12 | CON(C)C(=O)/C=C1/C(=O)N2C(C(=O)O)=C(COC(C)=O)CS[C@H]12 |  |  |  | > 20 | > 20 | > 20 | 
13 | CC(=O)OCC1=C(C(=O)[O-])N2C(=O)C(=C=CC(C)(C)C)[C@H]2S(=O)(=O)C1.[Na+] | 0.26 | > 20 | 0.13 |  |  |  | k3' [7]: 1.7e+06 L (M min)-1
14 | CC(=O)OCC1=C(C(=O)O)N2C(=O)/C(=C/C(C)(C)C)[C@H]2S(=O)(=O)C1 |  |  |  | > 20 | > 20 |  | IC50 [6]: > 20 µM
15 | CC(=O)OCC1=C(C(=O)O)N2C(=O)/C(=C/c3ccccc3)[C@H]2SC1 | > 20 | > 20 | > 20 |  |  |  | 
16 | CC(=O)OCC1=C(C(=O)O)N2C(=O)/C(=C/c3ccccc3)[C@H]2S(=O)(=O)C1 |  |  |  | 6.25 | 6.8 | > 20 | 
17 | CC(=O)OCC1=C(C(=O)O)N2C(=O)/C(=C/C(=O)OC(C)(C)C)[C@H]2S(=O)(=O)C1 |  |  |  | 7.8 | 5.9 | 0.005 | 
18 | C[C@]1(Cn2ccnn2)[C@H](C(=O)[O-])N2C(=O)C[C@H]2S1(=O)=O.[Na+] [TAZOBACTAM SODIUM] |  |  |  |  |  |  | k3' [7]: 74000 L (M min)-1
19 | CC(=O)OCC1=C(C(=O)O)N2C(=O)/C(=C/C(C)(C)C)[C@H]2SC1 |  |  |  | > 20 | > 20 |  | IC50 [6]: > 20 µM
20 | CC(=O)OCC1=C(C(=O)O)N2C(=O)C(=C(Cl)Cl)[C@H]2SC1 | > 20 | > 20 | > 20 |  |  |  | 
21 | CC(=O)OCC1=C(C(=O)O)N2C(=O)/C(=C\c3ccccc3)[C@H]2S(=O)(=O)C1 |  |  |  | > 20 | > 20 | > 20 | 
22 | CC(=O)OCC1=C(C(=O)O)N2C(=O)C(=C(Br)Br)[C@H]2SC1 | > 20 | > 20 | > 20 |  |  |  | 
